High-throughput results (PubChem)
A selection: hits, their analogues and other compounds. The true share with any hit is near 3.1%.
DENV2 CPE – inhibitors of DENV2 cytopathic effect, primary screen, cell-based, plate reader, single concentration | 350,000 tested, 1.7% active | CPE inhibition, % at 9.99 µM | AID 651640, 2012 | DENV2-infected cells, cytopathic effect rescue; in the data active = CPE inhibition above about 20%, passing the limit was not always enough; inconclusive = no clear call, values can overlap the other calls; tested in BHK-21 cells
Cneo AK release – Cryptococcus neoformans cell lysis inducers, primary screen, AK release luminescence, single concentration; C. neoformans lysis, adenylate kinase release luminescence, 4 h; normalised: neutral wells 0, clomiphene wells 100; lysis activity, % at 15 µM; 360,000 tested, 0.2% active; AID 651654, 2012;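 active = mean lysis activity across replicates of at least 80%, whatever share of replicates individually reach that level; inactive = mean lysis activity below 80%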
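Assay system: log-phase C. neoformans yeast / Quantity: yeast cell density of 5 × 10^6 cells/mL / Medium: fresh YPD growth medium / Compound: single dose / Timing: static 4 h at 37 °C with compound, 1 h detection / Measured by: adenylate kinase release luminescence / Read-out: lysis from increased AK signal / Benchmarks: Clomiphene as positive lysis control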
E-sel inducer – E-selectin induction in HUVECs, primary screen, imaging, HUVEC, immunofluorescence imaging, single point | P16581 | AID 686992, 2013 | normalized: neutral wells 0, TNF-alpha wells 100 | activation, % at 7.58 µM | 260,000 tested, 0.37% active;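 active = mean E-selectin-positive cell signal at least 10% of the positive control, reached in at least 60% of replicates, without over 20% cell loss; inconclusive = no rule given, readout overlaps actives, possibly toxicity-flagged; inactive = the rest, including those meeting only one limit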
Target sequence (P16581 whole entry, looked up): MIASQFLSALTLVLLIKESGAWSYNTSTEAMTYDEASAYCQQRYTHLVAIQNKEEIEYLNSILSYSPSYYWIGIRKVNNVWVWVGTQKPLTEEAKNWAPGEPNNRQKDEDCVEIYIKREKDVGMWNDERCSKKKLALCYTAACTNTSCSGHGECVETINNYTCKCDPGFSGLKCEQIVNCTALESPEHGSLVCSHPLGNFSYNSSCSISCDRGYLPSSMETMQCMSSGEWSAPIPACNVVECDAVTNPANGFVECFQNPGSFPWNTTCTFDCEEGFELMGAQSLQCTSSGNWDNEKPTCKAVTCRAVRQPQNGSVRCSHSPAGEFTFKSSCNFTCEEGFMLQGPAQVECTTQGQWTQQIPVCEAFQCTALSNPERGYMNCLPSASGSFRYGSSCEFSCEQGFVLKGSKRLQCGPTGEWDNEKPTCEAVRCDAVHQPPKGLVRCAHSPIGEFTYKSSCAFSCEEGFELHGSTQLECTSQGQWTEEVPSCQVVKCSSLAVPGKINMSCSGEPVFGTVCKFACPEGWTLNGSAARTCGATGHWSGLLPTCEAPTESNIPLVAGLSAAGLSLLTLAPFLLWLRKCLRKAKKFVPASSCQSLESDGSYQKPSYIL
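material = human umbilical vein endothelial cells (HUVEC), E-selectin induction | quantity = 3,000 cells/well | medium = EGM-2 growth medium on 0.1% gelatin-coated wells | technique = immunofluorescence imaging | read-out basis = % PE-positive cells | control set = TNF-alpha positive control, DMSO neutral control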
rRNA inh HTS – reduced GFP signal of wild-type E. coli, primary screen, bacterial rRNA inhibitor project, GFP/RFP fluorescence, OD600, single point; GFP signal change (wild-type ribosome), % (concentration not given with the values); 350,000 tested, 1.6% active; E. coli WT GFP vs humanized-ribosome RFP mutants, 24 h; active compounds read low; DMSO median 0, no signal -100;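 active = significant combined selectivity score with lowered wild-type GFP, culture density cut under 30%, mutant RFP and density less affected; inactive = any of these conditions unmet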
miR-122 sensor – miR-122 Renilla sensor signal increase in Huh7, primary screen, miR-122 inhibitor project, cell-based, single point, plate reader; Huh7 miR-122 Renilla luciferase sensor, 48 h; neutral wells = 0, positive control = 100; activation (reporter increase), % at 12.5 µM; 340,000 tested, 0.3% active; AID 602342, 2012;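 active = mean replicate activation score at least 90 and every replicate individually at or above 90; inconclusive = only one of the two criteria met; inactive = neither criterion met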;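 also: higher luciferase means less miR-122 activity so hits act as miR-122 inhibitors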
HepG2 tox – cytotoxicity in HepG2 cells, dose response, cytotoxicity control, cell-based, CellTiter-Glo luminescence, cherry-pick, set 4; shares compounds with rRNA inh HTS; HepG2 viability, ATP luminescence, 72 h; activity change, negative = cytotoxicity, unspecified at 26 µM; 30 tested, under 10 active; AID 743480, 2014;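 active = compounds whose fitted half-maximal signal-loss concentration is at most twice their highest valid dose; inconclusive = flat curve with 30 to 70% signal loss, or poor fit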
AID977621 – growth inhibition of wild-type GFP E. coli, dose response, H69 mutant RFP, cherry-pick; shares compounds with rRNA inh HTS; E. coli wild-type GFP strain growth, fluorescence, 24 h; activity change, negative = inhibition at 50 µM; 1,900 tested, under 10 active;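 active = Wild-type ribosome reporter drop at least double the humanized mutant ribosome reporter drop, growth loss under a set limit; inconclusive = no clear call, values can overlap the other calls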;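 also: wild-type GFP and H69 mutant RFP strains grown together 50/50 in each well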
AID977628 – E. coli growth inhibition, wild-type GFP versus h24 humanized RFP strain, dose response, h24 mutant RFP vs wild-type GFP, cherry-pick; shares compounds with rRNA inh HTS; E. coli WT GFP strain growth, fluorescence, 24 h; activity change, negative = inhibition at 50 µM; 1,900 tested, under 10 active; AID 977628, 2014;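 active = compound lowering the normal-ribosome reporter at least twice as much as the humanized-ribosome reporter, growth loss under a set limit; inconclusive = no clear call, values can overlap the other calls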;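 also: wild-type GFP and h24 humanized RFP strains co-cultured 1 to 1 per well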
Of the large screens only hits and unclear results are named; the others gave an inactive call (follow-up assays come after a bar, where shown).

COc1ccc(CC(=O)NCc2csc(-c3cccs3)n2)cc1OC	rRNA inh HTS -20 (no result: Cneo AK release, E-sel inducer, miR-122 sensor) | AID977621 inactive
COc1cccc(S(=O)(=O)N(C)C[C@H]2OCc3ccccc3-c3ccccc3C(=O)N([C@H](C)CO)C[C@H]2C)c1	none (no result: miR-122 sensor)
C[C@@H]1CN(C)C(=O)Cc2cc(N(C)C)ccc2O[C@@H]1CN(C)S(C)(=O)=O	none (no result: DENV2 CPE, Cneo AK release, E-sel inducer, miR-122 sensor)
Cc1ccc(Cl)cc1N1CCN(C(=O)c2ccc3nc[nH]c3c2)CC1	rRNA inh HTS -45 (no result: Cneo AK release) | AID977621 inactive
C[C@@H]1CN([C@H](C)CO)C(=O)c2cc(NS(C)(=O)=O)ccc2O[C@@H]1CN(C)S(=O)(=O)c1cccs1	none
NC(=O)C1CCN(CC(=O)Nc2ccccc2Sc2ccc(Cl)cc2)CC1	none (no result: E-sel inducer)
COc1cccc(OC)c1CNC(=O)CCSCc1ccccc1F	rRNA inh HTS -35 (no result: DENV2 CPE, Cneo AK release) | AID977621 inactive | AID977628 inactive
COc1ccc(S(=O)(=O)Nc2cccc3c2O[C@@H](CN(C)C(=O)NC2CCCCC2)[C@@H](C)CN([C@@H](C)CO)C3=O)cc1	none
CN(C)C(=O)c1cccc(-c2ccc3c(c2)[C@@H]2[C@@H](CCN2C(=O)C2CCCCC2)[C@H](CO)N3)c1	none (no result: DENV2 CPE)
C[C@H]1CN([C@@H](C)CO)C(=O)c2cc(NC(=O)Cc3cn(C)c4ccccc34)ccc2O[C@@H]1CN(C)C(=O)Nc1ccccc1	none
COc1cc(-c2cc3nc(NCCc4ccncc4)ccn3n2)cc(OC)c1OC	rRNA inh HTS -18 (no result: miR-122 sensor) | AID977628 inconclusive
COc1cc(-c2ccc(N3C(c4ccsc4)=Cc4ccc(F)cc4C3c3c[nH]c4ccc(C#N)cc34)cc2)cc(OC)c1OC (stereo not drawn)	DENV2 CPE inconclusive, rRNA inh HTS -25 (no result: Cneo AK release, miR-122 sensor) | AID977621 inactive | AID977628 inactive
COc1ccc(NS(=O)(=O)c2ccc(Cl)c(NC(=O)c3cccnc3Cl)c2)cc1	none
Cc1cc(C)n2nc(C(=O)Nc3cccc(S(=O)(=O)N(C)c4ccccc4)c3)nc2n1	rRNA inh HTS -26 (no result: Cneo AK release) | AID977621 inactive
COc1cccc(C(=O)Nc2cc(C)nn2-c2ccccc2)c1OC	rRNA inh HTS -34 | HepG2 tox inactive
CCOc1ccc(NC(=O)CN(C)C(=O)c2cccc3ccccc23)cc1OCC	none (no result: Cneo AK release)
O=C(NCCCN1CCOCC1)c1sc2cc([N+](=O)[O-])ccc2c1Cl	none (no result: DENV2 CPE, E-sel inducer, rRNA inh HTS) | AID977628 inactive
COc1ccc2c3c([nH]c2c1)[C@@H](CO)N(Cc1ccccc1)CC31CCN(C(=O)Nc2cccc(F)c2)CC1	none (no result: Cneo AK release, miR-122 sensor)
O=C(NCc1ccc(F)cc1)[C@@H]1[C@@H](CO)[C@@H]2Cn3c(ccc(C4=CCCCC4)c3=O)[C@H]1N2	none (no result: miR-122 sensor)
Cc1noc(C)c1COc1cccc(C(=O)N2CCc3ccccc32)c1	rRNA inh HTS -41.1 | AID977621 inactive | AID977628 inactive
CCOc1c2ccc(C(=O)NCc3ccc(C)cc3)cc2nn1CC	none
COc1ccc(OC)c(NC(=O)c2c3c(nc4ccccc24)CCC3)c1	rRNA inh HTS -22 (no result: E-sel inducer) | AID977628 inconclusive
COC(=O)C1CCN(C(=O)c2ccc(OC)c(S(=O)(=O)N3CCCc4ccccc43)c2)CC1	rRNA inh HTS -14 | AID977621 inactive | AID977628 inconclusive
Cc1cc(CNC(=O)c2cc(-c3ccccc3)nc3ccccc23)nn1C	rRNA inh HTS -24 (no result: Cneo AK release, E-sel inducer, miR-122 sensor) | AID977621 inactive | AID977628 inactive
[O-][n+]1ccccc1/C=C/c1ccccc1	rRNA inh HTS -26.2 (no result: Cneo AK release, miR-122 sensor) | AID977621 inactive | AID977628 inconclusive
CCN(CC)c1ccc(/C=N/N2C(=O)c3ccccc3C2=O)cc1	none (no result: DENV2 CPE, E-sel inducer, rRNA inh HTS)
C[C@@H]1CN([C@H](C)CO)C(=O)c2cccc(NC(=O)CCCCCC(=O)Nc3ccccc3N)c2O[C@H]1CN(C)C(=O)Nc1ccc(F)cc1	none (no result: Cneo AK release, miR-122 sensor)
COc1ccccc1-c1noc2ncnc(Nc3ccc4c(c3)OCO4)c12	none
Cc1occc1-c1nnc(SCC(=O)Nc2nc(-c3ccccc3)cs2)o1	rRNA inh HTS -24.4 (no result: E-sel inducer) | AID977621 inconclusive | AID977628 inactive
